{
  "source": "ChEMBL document CHEMBL1158394",
  "about": "“Diversity-oriented synthesis of furo[3,2-f]chromanes with antimycobacterial activity” (Eur J Med Chem, 2009)",
  "data": [
    {"tested_on": "Mycobacterium tuberculosis variant bovis BCG", "assay": "Antimycobacterial activity against Mycobacterium bovis BCG Pasteur after 6 days by microdilution resazurin assay", "type": "functional", "conditions": "144 h", "summary_of_the_method": "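Microdilution resazurin assay with M. bovis BCG inoculum grown in Dubos medium with 10% ADC. Drugs (DMSO stocks of 50 mg/mL) are twofold serially diluted in 96-well plates, with DMSO and isoniazid controls, then incubated at 37 °C. Resazurin (0.01% w/v) is added and incubation continues 24 h. MIC95 is the amount giving >95% growth inhibition, in µg/mL. Duplicate runs in two independent experiments.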", "units": {"MIC95": "µg/mL"}, "values": [
      {"molecule": "Cc1c2c(c3cc(-c4ccccn4)oc3c1C)CCC(C)(C)O2", "MIC95": "> 100"},
      {"molecule": "Cc1c2c(c3cc(-c4ccc(Cl)nc4)oc3c1C)CCC(C)(C)O2", "MIC95": "> 100"},
      {"molecule": "Cc1c2c(c3cc(-c4ccc(NCCCN(C)C)nc4)oc3c1C)CCC(C)(C)O2", "MIC95": 6.2},
      {"molecule": "Cc1c(-c2ccncc2)oc2ccc3c(c12)C=CC(C)(C)O3", "MIC95": 6.2},
      {"molecule": "Cc1c2c(c3cc(CCC(=O)N4CCOCC4)oc3c1C)CCC(C)(C)O2", "MIC95": "> 100"},
      {"molecule": "CC1(C)CCc2c(ccc3oc(-c4cccnc4)c(CCCO)c23)O1", "MIC95": 6.2},
      {"molecule": "Cc1c2c(c3cc(-c4cnccn4)oc3c1C)CCC(C)(C)O2", "MIC95": 25},
      {"molecule": "Cc1c2c(c3cc(-c4ccc(-c5nn[nH]n5)nc4)oc3c1C)CCC(C)(C)O2", "MIC95": 25},
      {"molecule": "CC(=O)OCc1cc2c3c(c(C)c(C)c2o1)OC(C)(C)CC3", "MIC95": "> 100"},
      {"molecule": "Cc1c2c(c3cc(CCc4cccnc4)oc3c1C)CCC(C)(C)O2", "MIC95": 3.1},
      {"molecule": "Cc1c2c(c3cc(-c4ccc[n+]([O-])c4)oc3c1C)CCC(C)(C)O2", "MIC95": 12.5},
      {"molecule": "Cc1c2c(c3cc(Cc4ccc(Cl)cc4)oc3c1C)CCC(C)(C)O2", "MIC95": "> 100"},
      {"molecule": "CC1(C)CCc2c(ccc3oc(-c4ccncc4)c(CCCO)c23)O1", "MIC95": 12.5},
      {"molecule": "Cc1c2c(c3cc(-c4ccncc4)oc3c1C)CCC(C)(C)O2", "MIC95": 3.1},
      {"molecule": "NNC(=O)c1ccncc1", "note": "[ISONIAZID]", "MIC95": 0.4},
      {"molecule": "COC(=N)c1ccc(-c2cc3c4c(c(C)c(C)c3o2)OC(C)(C)CC4)cn1", "MIC95": 6.2},
      {"molecule": "Cc1c2c(c3cc(/C=C/c4cccnc4)oc3c1C)CCC(C)(C)O2", "MIC95": 6.2},
      {"molecule": "Cc1c2c(c3cc(-c4cccnc4)oc3c1C)CCC(C)(C)O2", "MIC95": 3.1},
      {"molecule": "Cc1c2c(c3cc(Cc4cccs4)oc3c1C)CCC(C)(C)O2", "MIC95": "> 100"},
      {"molecule": "Cc1c2c(c3cc(-c4cccs4)oc3c1C)CCC(C)(C)O2", "MIC95": "> 100"},
      {"molecule": "Cc1c2c(c3cc(Cc4cccnc4)oc3c1C)CCC(C)(C)O2", "MIC95": 6.2},
      {"molecule": "CC1(C)C=Cc2c(ccc3oc(-c4ccncc4)cc23)O1", "MIC95": 6.2}
    ]}
  ]
}
